ChEMBL document CHEMBL3297658, “Potent fluorinated agelastatin analogues for chronic lymphocytic leukemia: design, synthesis, and pharmacokinetic studies” (J Med Chem, 2014)
Converted amounts (≈) assume the structure as drawn.

Tests used:
Liver = assay: Metabolic stability in mouse liver microsomes at 100 uM measured after 1 hr by LC/MS analysis in presence of 1 mM NADPH; type: ADME
How it was run: (§1)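 Microsomes (final protein 5 mg/mL, mouse or human) in 0.1 M sodium phosphate pH 7.4 with compound at 100 μM final (DMSO <1%). Preincubated 5 min at 37 °C, started with NADPH (1 mM final), run 60 min at 37 °C with agitation. Stopped with MeOH and centrifuged; supernatant analysed by LCMS. Controls: zero time, no NADPH, heat-inactivated microsomes, and 7-ethoxycoumarin as CYP substrate.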

Liver microsome = assay: Metabolic stability in human liver microsomes at 100 uM measured after 1 hr by LC/MS analysis in presence of 1 mM NADPH; type: ADME; how it was run: as §1
[1] = Antitumor activity against human JVM2 cells assessed as cell viability after 48 hrs by FACS analysis; type: functional, cell-based; settings: JVM-2, 48 h
How it was run: (§2)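 Primary CLL patient cells or JVM-2 line cultured 48 h (37 °C, 5% CO2) in RPMI + 10% FBS with graded compound. Stained 30 min at 37 °C with 40 nM DiOC6 and 10 μg/mL PI, then flow cytometry (525 nm DiOC6, 600 nm PI). Viability = % DiOC6+/PI− relative to untreated or vehicle control. EC50 and SE fitted from dose–response curves.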

HeLa = assay: Antitumor activity against human HeLa cells assessed as cell viability by MTT assay; type: functional, cell-based
How it was run: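 Adherent HeLa cells exposed to compound, then medium replaced with 0.5 mg/mL MTT in phenol-red-free RPMI and incubated overnight at 37 °C. Lysed with 15% SDS/0.015 M HCl and OD read at 570 nm once formazan dissolved. EC50 and SE derived from dose–response curves.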

[2] = Antitumor activity against CLL1 cells isolated from CLL patient assessed as cell viability after 48 hrs by FACS analysis; type: functional, cell-based; settings: Homo sapiens; how it was run: as §2
[3] = Antitumor activity against CLL2 cells isolated from CLL patient assessed as cell viability after 48 hrs by FACS analysis; type: functional, cell-based, Homo sapiens; how it was run: as §2
[4] = Antitumor activity against CLL6 cells isolated from CLL patient assessed as cell viability after 48 hrs by FACS analysis; type: functional, cell-based; settings: Homo sapiens, CLL6, 48 h; how it was run: as §2
[5] = Tmax in BALB/c mouse plasma at 5 mg/kg, ip administered as single dose by LC/MS analysis; type: ADME, organism-based; design: dose 5 mg/kg, route intraperitoneal
How it was run: (§3)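 Female BALB/c mice dosed at 6 weeks of age with a single intraperitoneal dose of 2.5 or 5.0 mg/kg, n = 4. Tail-vein blood taken at set times and stored at -80 °C. Samples precipitated with CH3CN, spun at 3000g for 10 min, concentrated, reconstituted in 1:1 CH3CN/H2O and quantified by LCMS. PK parameters derived from the concentration–time curves.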

[6] = Cmax in BALB/c mouse plasma at 5 mg/kg, ip administered as single dose by LC/MS analysis; type: ADME, organism-based; design: dose 5 mg/kg, route intraperitoneal; how it was run: as §3
[7] = Cmax in BALB/c mouse plasma at 2.5 mg/kg, ip administered as single dose by LC/MS analysis; type: ADME, organism-based; design: dose 2.5 mg/kg, route intraperitoneal; how it was run: as §3
[8] = Lipophilicity, log P of compound at 25 degC; type: physicochemical; settings: octanol/water
[9] = Drug recovery in BALB/c mouse serum at 50 uM after 24 hrs by LC-MS method; type: ADME, cell-free; settings: read-out: Drug recovery
How it was run: (§4)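 Compound added to pooled female BALB/c mouse plasma or serum, or to human AB serum, at 50 μM final (1% DMSO) and incubated at 37 °C with gentle agitation. Aliquots taken at 0, 0.5, 1, 2, 8, 18 and 24 h, proteins precipitated with CH3CN, spun at 3000g for 10 min, supernatant analysed by LCMS. Run in triplicate.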

[10] = Half life in BALB/c mouse plasma at 5 mg/kg, ip administered as single dose by LC/MS analysis; type: ADME, organism-based; design: dose 5 mg/kg, route intraperitoneal; how it was run: as §3
Serum [11] = assay: Protein binding in BALB/c mouse serum at 50 uM after 1 to 24 hrs by LC-MS method; type: ADME; how it was run: as §4
[12] = Solubility of compound in water at 25 degC; type: physicochemical; settings: buffer
[13] = Antitumor activity against CLL5 cells isolated from CLL patient assessed as cell viability after 48 hrs by FACS analysis; type: functional, cell-based; settings: Homo sapiens; how it was run: as §2
[14] = AUC in BALB/c mouse plasma at 2.5 mg/kg, ip administered as single dose by LC/MS analysis; type: ADME, organism-based; design: dose 2.5 mg/kg, route intraperitoneal; how it was run: as §3
[15] = AUC in BALB/c mouse plasma at 5 mg/kg, ip administered as single dose by LC/MS analysis; type: ADME, organism-based; design: dose 5 mg/kg, route intraperitoneal; how it was run: as §3
[16] = Antitumor activity against CLL3 cells isolated from CLL patient assessed as cell viability after 48 hrs by FACS analysis; type: functional, cell-based; settings: Homo sapiens; how it was run: as §2
Serum [17] = assay: Protein binding in human AB serum at 50 uM after 1 to 24 hrs by LC-MS method; type: ADME; how it was run: as §4
[18] = Drug recovery in BALB/c mouse plasma at 50 uM after 24 hrs by LC-MS method; type: ADME, cell-free; settings: read-out: Drug recovery; how it was run: as §4
Plasma = assay: Protein binding in BALB/c mouse plasma at 50 uM after 1 to 24 hrs by LC-MS method; type: ADME, cell-free; how it was run: as §4
[19] = Drug recovery in human AB serum at 50 uM after 24 hrs by LC-MS method; type: ADME, cell-free; settings: read-out: Drug recovery; how it was run: as §4
[20] = Antitumor activity against CLL4 cells isolated from CLL patient assessed as cell viability after 48 hrs by FACS analysis; type: functional, cell-based; settings: Homo sapiens; how it was run: as §2
[21] = Half life in BALB/c mouse plasma at 2.5 mg/kg, ip administered as single dose by LC/MS analysis; type: ADME, organism-based; design: dose 2.5 mg/kg, route intraperitoneal; settings: BALB/c, plasma; how it was run: as §3
[22] = Tmax in BALB/c mouse plasma at 2.5 mg/kg, ip administered as single dose by LC/MS analysis; type: ADME, organism-based; design: dose 2.5 mg/kg, route intraperitoneal; how it was run: as §3

SMILES: CCOc1ccc2ccc(=O)oc2c1 [ETHOXYCOUMARIN]
- Stability (Liver): Unstable
- Stability (Liver microsome): Unstable

SMILES: CN1C(=O)N[C@H]2[C@@H]3NC(=O)c4cc(I)c(I)n4[C@@H]3C[C@]21O
- EC50 [1]: 49 µM
- EC50 (HeLa): 262 µM
- EC50 [2]: 26.4 µM
- EC50 ([3]; Homo sapiens, CLL2, 48 h): 96 µM

SMILES: CN1C(=O)N[C@H]2[C@@H]3NC(=O)c4ccc(C(F)(F)F)n4[C@@H]3C[C@]21O
- EC50 [4]: 0.65 µM
- Tmax [5]: 30 min
- Cmax [6]: 3.25 µM
- Cmax [7]: 4.18 µM
- EC50 [1]: 0.66 µM
- logP [8]: 0.78
- remaining at 24 h, 50 µM [9]: 65%
- half-life [10]: 45 min
- PB (Serum [11]): Not Active
- solubility [12]: 300 µg/mL (≈ 908 µM)
- EC50 [13]: 28.4 µM
- AUC [14]: 12.9 µM·h
- AUC [15]: 6.51 µM·h
- EC50 [16]: 3.04 µM
- EC50 (HeLa): 0.15 µM
- PB (Serum [17]): Not Active
- remaining at 24 h, 50 µM [18]: 65%
- PPB (Plasma): Not Active
- EC50 [2]: 0.43 µM
- remaining at 24 h, 50 µM [19]: 65%
- Stability (Liver): Stable
- EC50 [20]: 0.33 µM
- half-life [21]: 72 min
- Stability (Liver microsome): Stable
- Tmax [22]: 15 min
- EC50 ([3]; Homo sapiens, CLL2, 48 h): 0.064 µM

SMILES: CN1C(=O)N[C@H]2[C@@H]3NC(=O)c4ccc(Br)n4[C@@H]3C[C@]21O (stereo in doubt; 3) [AGELASTATIN A]
- EC50 ([3]; cll2): > 1 µM

SMILES: O=C1N[C@H]2[C@@H]3NC(=O)c4ccc(Br)n4[C@@H]3C[C@@]2(O)N1 [AGELASTATIN D]
- EC50 [1]: 13.2 µM
- EC50 [2]: 91.1 µM
- EC50 ([3]; Homo sapiens, CLL2, 48 h): 29 µM
